T1: Ectonucleoside triphosphate diphosphohydrolase 1 (Bos taurus, UniProt O18956)
T1 sequence (O18956 whole entry): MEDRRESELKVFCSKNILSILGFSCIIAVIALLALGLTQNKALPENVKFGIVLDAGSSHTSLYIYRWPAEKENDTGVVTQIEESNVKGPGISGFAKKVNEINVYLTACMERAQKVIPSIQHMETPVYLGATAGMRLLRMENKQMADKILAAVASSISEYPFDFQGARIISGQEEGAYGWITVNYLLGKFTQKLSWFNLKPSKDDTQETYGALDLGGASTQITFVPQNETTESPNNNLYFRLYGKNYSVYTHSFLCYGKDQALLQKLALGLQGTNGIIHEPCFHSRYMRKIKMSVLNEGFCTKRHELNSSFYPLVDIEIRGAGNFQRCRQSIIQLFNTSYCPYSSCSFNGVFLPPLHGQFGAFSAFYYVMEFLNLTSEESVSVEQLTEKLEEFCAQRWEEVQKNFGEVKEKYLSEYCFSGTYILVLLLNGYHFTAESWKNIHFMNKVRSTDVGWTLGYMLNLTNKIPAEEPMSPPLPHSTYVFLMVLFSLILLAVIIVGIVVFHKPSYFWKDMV


Columns and labels:
Format in all cases: tissue-based
[1] = target: T1, Ectonucleoside triphosphate diphosphohydrolase 1; assay: (§1) Tested for inhibition of Nucleoside Triphosphate Diphosphohydrolase (NTPDase) from bovine spleen.
Method in brief: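 Bovine spleen particulate fraction. Medium: 8 mM CaCl2, 5 mM tetramisole, 50 mM Tris, 50 mM imidazole, pH 7.6, 37 °C. Started with 1.9 μg enzyme, stopped after 7 min; Pi release read by malachite green. Triplicate.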

[2] = compound: Nc1ncnc2c1nc(Br)n2C1O[C@H](COP(=O)(O)OP(=O)(O)OP(=O)(O)O)[C@@H](O)[C@H]1O; assay: as §1
Method in brief: (§2)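 Bovine spleen particulate fraction. […] Medium: 8 mM CaCl2, 5 mM tetramisole, 50 mM Tris, 50 mM imidazole, pH 7.6, 37 °C. Started with 1.9 μg enzyme, stopped after 7 min; Pi release read by malachite green. Triplicate.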

[3] = compound: CCCCNc1nc2c(N)ncnc2n1[C@@H]1O[C@H](COP(=O)(O)OP(=O)(O)OP(=O)(O)O)[C@@H](O)[C@H]1O; assay: as §1; method in brief: as §2
[4] = compound: CCSc1nc2c(N)ncnc2n1[C@@H]1O[C@H](COP(=O)(O)OP(=O)(O)OP(=O)(O)O)[C@@H](O)[C@H]1O; assay: as §1; method in brief: as §2
[5] = compound: CCCCSc1nc(N)c2ncn(C3O[C@H](COP(=O)(O)OP(=O)(O)O)[C@@H](O)[C@H]3O)c2n1; assay: as §1; method in brief: as §2
[6] = compound: CCCCOc1nc(N)c2ncn([C@@H]3O[C@H](COP(=O)(O)OP(=O)(O)OP(=O)(O)O)[C@@H](O)[C@H]3O)c2n1; assay: as §1; method in brief: as §2
[7] = compound: Nc1ncnc2c1ncn2[C@@H]1O[C@H](COP(=O)(O)OP(=O)(O)OP(=O)(O)O)[C@@H](O)[C@H]1O; assay: as §1; method in brief: as §2
[8] = compound: Nc1ncnc2c1ncn2[C@@H]1O[C@H](COP(=O)(O)OP(=O)(O)O)[C@@H](O)[C@H]1O; assay: as §1; method in brief: as §2
[9] = compound: CCCCNc1nc(N)c2ncn([C@@H]3O[C@H](COP(=O)(O)OP(=O)(O)OP(=O)(O)O)[C@@H](O)[C@H]3O)c2n1; assay: as §1; method in brief: as §2
[10] = compound: CCCCSc1nc(N)c2ncn([C@@H]3O[C@H](COP(=O)(O)OP(=O)(O)OP(=O)(O)O)[C@@H](O)[C@H]3O)c2n1; assay: as §1; method in brief: as §2
[11] = compound: CCCCOc1nc2c(N)ncnc2n1[C@@H]1O[C@H](COP(=O)(O)OP(=O)(O)OP(=O)(O)O)[C@@H](O)[C@H]1O; assay: as §1; method in brief: as §2

Molecule | Ki [1] | Km [2] | Km [3] | Km [4] | Km [5] | Km [6] | Km [7] | Km [8] | Km [9] | Km [10] | Km [11]
Nc1ncnc2c1nc(SC1CCCCCC1)n2C1O[C@H](COP(=O)(O)OP(=O)(O)OP(=O)(O)O)[C@@H](O)[C@H]1O (stereo partly specified) | 31 µM |  |  |  |  |  |  |  |  |  | 
Ectonucleoside triphosphate diphosphohydrolase 1 (Bos taurus), O18956 (protein) MEDRRESELKVFCSKNILSILGFSCIIAVIALLALGLTQNKALPENVKFGIVLDAGSSHTSLYIYRWPAEKENDTGVVTQIEESNVKGPGISGFAKKVNEINVYLTACMERAQKVIPSIQHMETPVYLGATAGMRLLRMENKQMADKILAAVASSISEYPFDFQGARIISGQEEGAYGWITVNYLLGKFTQKLSWFNLKPSKDDTQETYGALDLGGASTQITFVPQNETTESPNNNLYFRLYGKNYSVYTHSFLCYGKDQALLQKLALGLQGTNGIIHEPCFHSRYMRKIKMSVLNEGFCTKRHELNSSFYPLVDIEIRGAGNFQRCRQSIIQLFNTSYCPYSSCSFNGVFLPPLHGQFGAFSAFYYVMEFLNLTSEESVSVEQLTEKLEEFCAQRWEEVQKNFGEVKEKYLSEYCFSGTYILVLLLNGYHFTAESWKNIHFMNKVRSTDVGWTLGYMLNLTNKIPAEEPMSPPLPHSTYVFLMVLFSLILLAVIIVGIVVFHKPSYFWKDMV |  | 22 µM | 20 µM | 12 µM | 63 µM | 28 µM | 18 µM | 33 µM | 32 µM | 36 µM | 26 µM
